# A selection: hits, their analogues and other compounds. The true share with any hit is near 4.1%.
# KCNK3 block = human KCNK3 channel inhibition, primary screen | B-score at 10 µM | CHO-KCNK3 thallium flux, FluxOR fluorescence; stronger effect = lower value | O14649 | 340,000 tested, 0.84% active;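 active = B-score under library mean minus 4 SD, starting fluorescence ratio at most library mean plus 5 SD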;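 also: more negative B-score means stronger inhibition of thallium flux through KCNK3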
# KCNQ1 block = inhibitors of human KCNQ1 potassium channel. CHO-K1 KCNQ1, FluxOR thallium flux fluorescence; stronger effect = higher value. B-score at 10 µM. 310,000 tested, 1.3% active;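 active = compounds whose thallium flux B-score, printed positive for inhibition, exceeds three library SD while starting fluorescence stays within three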;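 also: channel opened by potassium depolarization with thallium stimulus after 20 min compound exposure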
# KCNQ1 act = human KCNQ1 channel potentiation or activation; P51787; CHO-K1 KCNQ1, thallium flux FluxOR fluorescence; stronger effect = higher value; B-score at 10 µM; 310,000 tested, 0.35% active;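 active = fluorescence ratio B-score, a plate-corrected score, at least three library SD, with initial intensity B-score within 5 SD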
#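 Material: CHO-K1 cells stably expressing KCNQ1. Medium: assay buffer for compound exposure, DMSO matched across wells. Reagent: K+/Tl+ depolarizing stimulus. Compound dosing: single-concentration screen. Times: 37 °C overnight plating, 90-min dark dye load, 20-min compound pretreatment. Technique: FluxOR Tl+ flux fluorescence.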
# KCC2 mod = modulates chloride dependent transport by human KCC2; Q9H2X9; KCC2 cells, thallium flux FluoZin-2 fluorescence; B-score of Tl+ flux slope (higher = more flux/activation; lower = inhibition) at 10 µM; 190,000 tested, 2.2% active;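 active = thallium flux slope and its plate-corrected score both differing from the plate sample mean at a set confidence after two filtering rounds, in either direction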;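 also: slope of fluorescence scaled to starting intensity during 10 to 20 s after thallium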
# Target sequence (Q9H2X9 whole entry, looked up): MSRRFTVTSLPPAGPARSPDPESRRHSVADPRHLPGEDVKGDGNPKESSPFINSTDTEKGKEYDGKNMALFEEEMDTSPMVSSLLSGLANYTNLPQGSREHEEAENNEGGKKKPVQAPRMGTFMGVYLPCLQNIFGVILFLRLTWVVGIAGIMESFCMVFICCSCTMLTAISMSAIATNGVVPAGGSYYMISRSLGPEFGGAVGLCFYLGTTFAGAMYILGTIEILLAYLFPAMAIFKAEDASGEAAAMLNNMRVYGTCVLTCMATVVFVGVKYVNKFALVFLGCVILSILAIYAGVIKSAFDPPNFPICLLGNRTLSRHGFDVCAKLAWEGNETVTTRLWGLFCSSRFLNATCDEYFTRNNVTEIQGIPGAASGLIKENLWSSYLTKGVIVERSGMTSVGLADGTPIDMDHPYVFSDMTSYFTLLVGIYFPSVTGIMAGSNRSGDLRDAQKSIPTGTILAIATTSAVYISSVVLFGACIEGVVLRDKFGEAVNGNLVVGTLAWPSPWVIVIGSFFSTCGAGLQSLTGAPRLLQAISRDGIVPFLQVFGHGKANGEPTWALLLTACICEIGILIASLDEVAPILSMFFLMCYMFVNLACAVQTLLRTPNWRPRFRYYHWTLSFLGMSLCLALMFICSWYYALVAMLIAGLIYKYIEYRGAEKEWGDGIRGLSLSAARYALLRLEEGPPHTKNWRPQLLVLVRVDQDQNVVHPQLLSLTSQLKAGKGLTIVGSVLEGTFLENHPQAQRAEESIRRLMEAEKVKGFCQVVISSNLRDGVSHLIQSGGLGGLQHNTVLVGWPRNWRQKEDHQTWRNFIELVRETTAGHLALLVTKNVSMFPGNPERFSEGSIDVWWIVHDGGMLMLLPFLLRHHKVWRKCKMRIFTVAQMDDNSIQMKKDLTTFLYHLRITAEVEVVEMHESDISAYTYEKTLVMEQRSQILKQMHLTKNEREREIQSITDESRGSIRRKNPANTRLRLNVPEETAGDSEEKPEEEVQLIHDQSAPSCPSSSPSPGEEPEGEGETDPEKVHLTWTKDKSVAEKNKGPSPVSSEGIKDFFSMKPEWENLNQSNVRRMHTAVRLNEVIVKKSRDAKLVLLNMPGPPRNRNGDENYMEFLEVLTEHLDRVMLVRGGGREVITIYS
# KCNK9 block = inhibitors of human KCNK9 two-pore domain potassium channel | B-score at 10 µM | Q9NPC2 | 310,000 tested, 1.2% active | HEK293 KCNK9, FluxOR thallium flux fluorescence; stronger effect = lower value;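 active = ratio B-score over 3 SD below the library mean, with starting fluorescence within 5 SD of its mean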;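 also: negative B-score means less thallium flux so channel inhibition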
# hERG rescue = hERG (human) protection from proarrhythmic block | Q12809 | CHO-hERG, FluxOR thallium flux, dofetilide IC70 present | activation (rescue from dofetilide block), less the hit threshold, % at 10 µM | 310,000 tested, 0.51% active;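 active = activation above the mean of controls blocked by dofetilide plus 5 SD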;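 also: thallium influx through hERG after potassium depolarization seen as dye fluorescence rise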
# KCNK9 inh conf = confirmation of human KCNK9 potassium channel inhibitors | shares compounds with KCNK9 block | HEK293 KCNK9 cells, FluxOR thallium flux fluorescence | inhibition, % at 10 µM | 4,900 tested, 43% active | AID 492992;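 active = thallium signal inhibited by more than 5 SD of the compound-free buffer control wells, on both duplicate plates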;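 also: 0% = assay buffer control wells without compound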
# Kir2-1 spec = mouse Kir2.1 off-target activity of KCNK9 modulators. 4,900 tested, 4% active. AID 492993. inhibition, % at 10 µM. Kir2.1 cells, FluxOR thallium flux fluorescence. shares compounds with KCNK9 block;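 active = thallium signal drop more than 5 SD beyond the mean of the no-compound control wells, seen in both duplicate plates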;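 also: signal is fluorescence rise after thallium addition divided by baseline fluorescence; plate controls were assay buffer only for no effect and full block by chlorpromazine control for full effect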
# HEK293 Tl ctr = second counter-screen for KCNK9 modulators: effect in non-induced cells | inhibition, % at 10 µM | shares compounds with KCNK9 block | non-induced KCNK9-HEK293, FluxOR thallium flux | 4,900 tested, 40% active;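 active = thallium signal drop beyond 5 SD of the untreated control mean, on both duplicate plates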;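 also: plate controls were buffer only IC0 wells for no effect and SID17386958 at its maximal inhibitory level for full effect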
# * = called active by the depositor; i = inactive; · = no result given.
SMILES,KCNK3 block,KCNQ1 block,KCNQ1 act,KCC2 mod,KCNK9 block,hERG rescue,KCNK9 inh conf,Kir2-1 spec,HEK293 Tl ctr
COc1cccc(C2CCCN2Cc2nc(CCC(C)C)no2)c1 (centres undefined),i,i,i,0.83,i,-15,i,i,i
C=C(C(=O)c1ccccc1)C(C)C(=C)C(=O)c1ccccc1,i,i,i,0.2,i,-5,·,·,·
CCOC(=O)COc1nc(-c2ccccc2)cc(-c2ccco2)c1C#N,i,i,i,-0.68,-8.2*,-5,49%*,i,34%*
Cc1n[nH]c(C)c1CCN(C)Cc1cn(C)nc1-c1ccccc1F,i,i,i,-0.15,i,-7,·,·,·
COC(=O)[C@]1(C)N[C@H](CN(C)C(=O)C2CCCCC2)[C@@H]2C(=O)N(C)C(=O)[C@@H]21,i,·,·,·,·,·,·,·,·
Clc1cccc(CN2CCC(Cc3ccccc3)CC2)c1,i,i,i,0.74,i,-14,·,·,·
CCCNC(=O)Cn1nc(C(F)(F)F)c2c1CCCC2,i,i,i,-0.39,i,-6,·,·,·
Cc1ccc(-c2c(C)sc3ncn(CC(=O)N4CCOCC4)c(=O)c23)cc1C,i,i,i,0.5,i,-12,i,i,i
CCCc1cc(=O)oc2cc(C)cc(OCC(=O)NCCCN3CCOCC3)c12,i,i,i,·,i,-4,·,·,·
O=C(O)CSCC(=O)N(c1ccccc1)c1ccccc1,i,i,i,·,i,-7,·,·,·
Cc1ccc(CN(C)c2nc(-c3cccnc3)nc3ccccc23)o1,i,i,i,·,i,-14,·,·,·
Cc1ccc(Cl)cc1N1CCN(C(c2cccnc2)c2nnnn2C2CCCCC2)CC1 (centres undefined),-11*,i,i,·,-13*,-7,37%*,i,44%*
CN(Cc1ccccc1)C(=O)C1CCN(S(=O)(=O)c2cccc3nonc23)CC1,i,i,i,·,i,-7,·,·,·
O=C(Cn1cc(C(=O)c2cccs2)c2ccccc21)NC1CCCCC1,i,i,i,0.0068,-12*,-9,54%*,i,28%*
COc1ccc(-c2[nH]c(-c3ccc(SC)cc3)nc2SCC(=O)Nc2nccs2)cc1,i,i,i,-0.41,i,-10,·,·,·
Cc1cc2ccccc2n1CCNC(=O)c1ccccc1,i,i,i,-0.0023,-9.6*,-12,36%*,i,25%*
Cc1ccc(NC(=O)c2sccc2SCc2cccc(C(F)(F)F)c2)cc1,i,10*,i,0.063,-14*,-10,64%*,48%*,50%*
COc1ccc(NC(=O)C2C3C=CC(C3)C2C(=O)O)cc1 (centres undefined),i,i,i,-0.2,i,-7,·,·,·
Cc1cc(C)c2sc(N(CCCN(C)C)C(=O)c3ccc(S(=O)(=O)N(C)C4CCCCC4)cc3)nc2c1,i,i,i,·,i,-26,i,i,i
CCS(=O)(=O)C1=NN2C(=N)/C(=C\c3ccc(OCCOc4cccc(OC)c4)c(OC)c3)C(=O)N=C2S1,i,i,i,·,i,-26,i,i,i
COC(=O)C1=CN(Cc2ccc(C)cc2)C=C(C(=O)OC)C1c1ccc(F)c(F)c1,i,i,i,·,-11*,-10,i,i,39%*
COC(=O)CSc1ccc(C#N)c(SCC(=O)OC)c1,i,i,i,-1.3,i,-6,·,·,·
CNc1ccc(/C=C/C(=O)c2cccc3ccccc23)cc1[N+](=O)[O-],i,i,i,0.35,-11*,-12,48%*,i,36%*
COC(=O)C1=C(C)N(Cc2ccccc2)C(=NCCc2cccnc2)N[C@H]1c1ccc(Br)cc1,i,·,·,·,·,·,·,·,·
Cc1ccc(Nc2nc(CSc3nnc(-c4cccnc4)n3-c3ccccc3C)cs2)cc1,i,i,i,-1.7,-9.9*,-14,i,i,i
SMILES,KCNK3 block,KCNQ1 block,KCNQ1 act,KCC2 mod,KCNK9 block,hERG rescue,KCNK9 inh conf,Kir2-1 spec,HEK293 Tl ctr
Cc1ccc(C)c(C(=O)COC(=O)C2CCN(c3ccc(C(F)(F)F)cn3)CC2)c1,i,i,i,·,i,-11,i,i,i
CC(C(=O)N1CCCc2ccccc21)N1CCN(S(=O)(=O)c2ccccc2F)CC1 (centres undefined),i,i,i,-0.027,i,-11,i,i,i
CC(=O)CCSc1ncnc2sc(-c3ccccc3)cc12,i,i,i,·,i,-9,·,·,·
O=C(NC12CC3CC(CC(C3)C1)C2)c1ccc(-c2ccccc2Cl)o1,i,i,i,0.25,i,-5,i,i,i
O=C(NCC1CCCO1)c1cccc(S(=O)(=O)N2CCOCC2)c1 (centres undefined),i,i,i,·,i,-5,·,·,·
CCOC(=O)/C(=C\c1ccccc1)NC(=O)c1ccccc1,i,i,i,0.028,i,-9,·,·,·
CCOc1ccc(N2CC(C(=O)Nc3cccnc3)CC2=O)cc1 (centres undefined),i,i,i,·,i,-8,·,·,·
Cc1cc(Cl)ccc1OC(C)C(=O)N1CCCN(C(=O)C(C)Oc2ccc(Cl)cc2C)CC1 (centres undefined),i,i,i,-1.6,-15*,-6,58%*,i,30%*
COC(=O)c1cc(OC)c(OC)cc1NC(=S)Nc1cc(Cl)ccc1OC,i,i,i,1.6,i,-10,·,·,·
Cc1ccc(C)c(OCCC(=O)OCC(=O)Nc2ccc(C)c(S(=O)(=O)N3CCCCC3)c2)c1,i,i,i,·,-11*,-9,i,i,29%*
Cc1ccc(/C=C/C2=NN(Cc3ccccc3)C(=O)CC2)cc1,i,i,i,·,i,-10,·,·,·
COc1cc(/C=N/N2C(=O)c3ccccc3NC2(C)c2cccc([N+](=O)[O-])c2)cc(Br)c1O (centres undefined),i,i,i,·,-14*,-16,56%*,i,46%*

# Source: PubChem BioAssay
